Data: ChEMBL document CHEMBL2385032, “Dual-functional abeo-taxane derivatives destabilizing microtubule equilibrium and inhibiting NF-κB activation” (2013)
The source made the active and inactive calls. The calls are words filed in the database; no cut-off is given here.

Assays:
HCT-116 [1] = assay: Cell cycle arrest in human HCT116 cells assessed as accumulation at S phase at 1 uM after 12 hrs by propidium iodide staining-based FACS analysis (reference value: 20.48 to 23.62 %); type: functional
HCT-116 [2] = assay: Induction of apoptosis in human HCT116 cells assessed as late apoptotic cells at 2 uM after 24 hrs by AnnexinV-FITC/PI staining-based flow cytometry (reference value: 2.53 %); type: functional
HCT-116 [3] = assay: Cell cycle arrest in human HCT116 cells assessed as accumulation at G0/G1 phase at 1 uM after 12 hrs by propidium iodide staining-based FACS analysis (reference value: 54.63 to 55.88 %); type: functional
HEK-293T [4] = assay: Inhibition of TNF-alpha induced NF-kapppaB activation in HEK293T cells incubated 1 hr prior to TNF-alpha addition measured after 18 hrs by luciferase reporter gene assay; type: cell-based; conditions: Homo sapiens
Summary of the method: (§1)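 HEK 293T cells transiently transfected 12 h with pNFκB-luc and pRL-TK, pretreated 1 h with compound (0.31–2.50 μM) or DMSO, then stimulated with TNF-α 25 ng/mL for 18 h; firefly and Renilla luciferase read by dual-luciferase assay. Data from one of three independent experiments.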

HCT-116 [5] = assay: Induction of apoptosis in human HCT116 cells after 24 hrs by AnnexinV-FITC/PI staining-based flow cytometry; type: functional, cell-based
SNB-19 = assay: Cytotoxicity against human SNB19 cells; type: functional
Summary of the method: (§2)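 NCI-60 human tumor cell line screen run by standard NCI protocol: single-dose prescreen at 10 μM, then multi-dose testing of compounds giving over 50% growth inhibition; GI50 = concentration for 50% growth inhibition.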

HCT-116 [6] = assay: Induction of apoptosis in human HCT116 cells assessed as early apoptotic cells at 1 uM after 24 hrs by AnnexinV-FITC/PI staining-based flow cytometry (reference value: 2.17 %); type: functional
HEK-293T [7] = assay: Inhibition of TNF-alpha induced NF-kapppaB activation in HEK293T cells at 1.25 uM incubated 1 hr prior to TNF-alpha addition measured after 18 hrs by luciferase reporter gene assay; type: cell-based; conditions: Homo sapiens; summary of the method: as §1
RXF 393 = assay: Cytotoxicity against human RXF393 cells; type: functional; summary of the method: as §2
Homo sapiens [8] = species on record: Homo sapiens; assay: Induction of microtubule depolymerization in human PC3 interphase cells at 2 uM after 24 hrs by DAPI staining-based immunofluorescence microscopic analysis; type: cell-based
Summary of the method: (§3)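 PC-3 cells grown on chamber slides 36 h, then treated 24 h (test agents 2, 5 or 10 μM; reference agents 200 nM); fixed in 4% paraformaldehyde, permeabilized with 0.5% Triton X-100, stained with anti-α-tubulin monoclonal plus FITC secondary and DAPI for nuclei; spindle and microtubule morphology by fluorescence microscopy.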

MOLT-4 = assay: Cytotoxicity against human MOLT4 cells; type: functional; summary of the method: as §2
HCT-116 [9] = assay: Cell cycle arrest in human HCT116 cells assessed as accumulation at G2/M phase after 12 hrs by propidium iodide staining-based FACS analysis; type: functional
HCT-116 [10] = assay: Cell cycle arrest in human HCT116 cells assessed as reduction in G0/G1 phase after 12 hrs by propidium iodide staining-based FACS analysis; type: functional
OVCAR-3 = assay: Cytotoxicity against human OVCAR3 cells; type: functional; summary of the method: as §2
HCT-116 [11] = assay: Induction of apoptosis in human HCT116 cells at 2 uM after 24 hrs by AnnexinV-FITC/PI staining-based flow cytometry; type: functional
LOX IMVI = assay: Cytotoxicity against human LOXIMVI cells; type: functional
Tubulin (Homo sapiens) [12] = biological target: T1, Tubulin (Homo sapiens) (UniProt P68371+Q9H4B7+P0DPH7+P68366+Q13509+Q71U36+P04350+Q3ZCM7+P07437+P68363+Q9BQE3+Q6PEY2+Q13885+Q9BVA1+Q9BUF5); assay: Inhibition of tubulin (unknown origin) polymerization assessed as destabilization of microtubule at 15 uM by fluorescence assay; type: protein-complex assay
Summary of the method: (§4)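 Cell-free tubulin polymerization kit; tubulin mixed with DMSO control, 500 μM CaCl2, 3 μM paclitaxel or test compounds at 15 or 30 μM; polymerization followed kinetically by fluorescence, excitation 340 nm, emission 420 nm, in a temperature-regulated fluorimeter. Three independent experiments in triplicate.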

HEK-293T [13] = assay: Inhibition of TNF-alpha induced NF-kapppaB activation in HEK293T cells at 0.62 uM incubated 1 hr prior to TNF-alpha addition measured after 18 hrs by luciferase reporter gene assay; type: cell-based; conditions: Homo sapiens; summary of the method: as §1
HCT-116 [14] = assay: Induction of apoptosis in human HCT116 cells assessed as early apoptotic cells at 2 uM after 24 hrs by AnnexinV-FITC/PI staining-based flow cytometry (reference value: 2.17 %); type: functional
HCT-116 [15] = assay: Induction of apoptosis in human HCT116 cells assessed as late apoptotic cells at 1 uM after 24 hrs by AnnexinV-FITC/PI staining-based flow cytometry (reference value: 2.53 %); type: functional
HCT-116 [16] = assay: Cell cycle arrest in human HCT116 cells assessed as accumulation at S phase at 2 uM after 12 hrs by propidium iodide staining-based FACS analysis (reference value: 20.48 to 23.62 %); type: functional
HEK-293T [17] = assay: Inhibition of TNF-alpha induced NF-kapppaB activation in HEK293T cells at 0.31 uM incubated 1 hr prior to TNF-alpha addition measured after 18 hrs by luciferase reporter gene assay; type: cell-based; conditions: Homo sapiens; summary of the method: as §1
HCT-116 [18] = assay: Cell cycle arrest in human HCT116 cells assessed as accumulation at G0/G1 phase at 2 uM after 12 hrs by propidium iodide staining-based FACS analysis (reference value: 54.63 to 55.88 %); type: functional
DU-145 = assay: Cytotoxicity against human DU145 cells; type: functional; summary of the method: as §2
Homo sapiens [19] = species on record: Homo sapiens; assay: Induction of microtubule depolymerization in human PC3 mitotic cells assessed as abnormal spindles at 2 uM after 24 hrs by DAPI staining-based immunofluorescence microscopic analysis; type: cell-based; summary of the method: as §3
T47D = assay: Cytotoxicity against human T47D cells; type: functional; summary of the method: as §2
NCI-H322M = assay: Cytotoxicity against human NCI-H322M cells; type: functional; summary of the method: as §2
HCT-116 [20] = assay: Induction of apoptosis in human HCT116 cells at 1 uM after 24 hrs by AnnexinV-FITC/PI staining-based flow cytometry; type: functional
HCT-116 [21] = assay: Cell cycle arrest in human HCT116 cells assessed as accumulation at G2/M phase at 1 uM after 12 hrs by propidium iodide staining-based FACS analysis (reference value: 20.40 to 22.32 %); type: functional
HCT-116 [22] = assay: Cytotoxicity against human HCT116 cells; type: functional; summary of the method: as §2
PC-3 [23] = assay: Induction of microtubule depolymerization in human PC3 cells at 200 nM after 24 hrs by DAPI staining-based immunofluorescence microscopic analysis; type: cell-based; summary of the method: as §3
Tubulin (Homo sapiens) [24] = biological target: T1, Tubulin (Homo sapiens); assay: Induction of tubulin (unknown origin) polymerization at 3 uM by fluorescence assay; type: protein-complex assay; summary of the method: as §4
PC-3 [25] = assay: Induction of microtubule polymerization in human PC3 cells assessed as bundled sheet like pattern at 200 nM after 24 hrs by DAPI staining-based immunofluorescence microscopic analysis; type: cell-based; summary of the method: as §3
HEK-293T [26] = assay: Inhibition of TNF-alpha induced NF-kapppaB activation in HEK293T cells at 1.25 to 5 uM incubated 1 hr prior to TNF-alpha addition measured after 18 hrs by luciferase reporter gene assay; type: cell-based; conditions: Homo sapiens
Tubulin (Homo sapiens) [27] = biological target: T1, Tubulin (Homo sapiens); assay: Induction of tubulin (unknown origin) polymerization at 30 uM by fluorescence assay; type: protein-complex assay; summary of the method: as §4

C=C1C(=O)C[C@H](OC(C)=O)[C@@]2(C)[C@@H](OC(C)=O)[C@H](OC(=O)c3ccccc3)C3=C(C)[C@@H](OC(=O)[C@H](O)[C@@H](NC(=O)c4ccccc4)c4ccccc4)C[C@@]3(C(C)(C)O)[C@@H](OC(C)=O)[C@H]12
Activity (HCT-116 [1]): 14.39% | Activity (HCT-116 [2]): 14% | Activity (HCT-116 [3]): 55.02% | inhibition (HEK-293T [4]): Dose-dependent effect | Activity (HCT-116 [5]): Dose-dependent effect | GI50 (SNB-19): 33.7 µM | Activity (HCT-116 [6]): 2.11% | inhibition (HEK-293T [7]): 37% | GI50 (RXF 393): 1.29 µM | Activity (Homo sapiens [8]): Active | GI50 (MOLT-4): 0.65 µM | Activity (HCT-116 [9]): Dose-dependent effect | Activity (HCT-116 [10]): Dose-dependent effect | GI50 (OVCAR-3): 1.72 µM | Activity (HCT-116 [11]): 20.36% | GI50 (LOX IMVI): 1.86 µM | inhibition (Tubulin (Homo sapiens) [12]): Active | inhibition (HEK-293T [13]): 27% | Activity (HCT-116 [14]): 5.87% | Activity (HCT-116 [15]): 2.82% | Activity (HCT-116 [16]): 18.27% | inhibition (HEK-293T [17]): 14% | Activity (HCT-116 [18]): 44.75% | GI50 (DU-145): 1.59 µM | Activity (Homo sapiens [19]): Active | GI50 (T47D): 1.86 µM | GI50 (NCI-H322M): 18.5 µM | Activity (HCT-116 [20]): 8.54% | Activity (HCT-116 [21]): 29.81% | GI50 (HCT-116 [22]): 1.28 µM

C=C1[C@@H](OC(=O)[C@@H](O)[C@H](NC(=O)OC(C)(C)C)c2ccccc2)C[C@H](OC(C)=O)[C@@]2(C)[C@@H](OC(C)=O)[C@H](OC(=O)c3ccccc3)C3=C(C)[C@@H](O)C[C@@]3(C(C)(C)O)[C@@H](OC(C)=O)[C@H]12
GI50 (SNB-19): > 100 µM | GI50 (RXF 393): 26.6 µM | GI50 (MOLT-4): 83.3 µM | GI50 (OVCAR-3): 28.4 µM | GI50 (LOX IMVI): > 100 µM | GI50 (DU-145): 72.4 µM | GI50 (T47D): > 100 µM | GI50 (NCI-H322M): > 100 µM | GI50 (HCT-116 [22]): 45.2 µM

COc1ccc(/C=C\c2cc(OC)c(OC)c(OC)c2)cc1O
Activity (PC-3 [23]): Active

CC(=O)O[C@H]1C(=O)[C@@]2(C)[C@H]([C@H](OC(=O)c3ccccc3)[C@]3(O)C[C@H](OC(=O)[C@H](O)[C@@H](NC(=O)c4ccccc4)c4ccccc4)C(C)=C1C3(C)C)[C@]1(OC(C)=O)CO[C@@H]1C[C@@H]2O [PACLITAXEL]
Activity (Tubulin (Homo sapiens) [24]): Active | GI50 (SNB-19): 0.04 µM | GI50 (RXF 393): 0.05 µM | GI50 (MOLT-4): 0.032 µM | GI50 (OVCAR-3): 0.02 µM | Activity (PC-3 [25]): Active | GI50 (LOX IMVI): 0.016 µM | GI50 (DU-145): 0.032 µM | GI50 (T47D): 0.01 µM | GI50 (NCI-H322M): 0.05 µM | GI50 (HCT-116 [22]): 0.01 µM

C=C1C(=O)C=C[C@@]2(C)[C@@H](OC(C)=O)[C@H](OC(=O)c3ccccc3)C3=C(C)[C@@H](OC(=O)[C@H](O)[C@@H](NC(=O)OC(C)(C)C)c4ccccc4)C[C@@]3(C(C)(C)O)[C@@H](OC(C)=O)[C@H]12
GI50 (SNB-19): > 100 µM | GI50 (RXF 393): 2.08 µM | GI50 (MOLT-4): 3.78 µM | GI50 (OVCAR-3): 3.19 µM | GI50 (LOX IMVI): 2.2 µM | GI50 (DU-145): 6.05 µM | GI50 (T47D): 4.78 µM | GI50 (NCI-H322M): 24.6 µM | GI50 (HCT-116 [22]): 1.87 µM

C=C1C(=O)C=C[C@@]2(C)[C@@H](OC(C)=O)[C@H](OC(=O)c3ccccc3)C3=C(C)[C@@H](OC(=O)[C@H](O)[C@@H](NC(=O)c4ccccc4)c4ccccc4)C[C@@]3(C(C)(C)O)[C@@H](OC(C)=O)[C@H]12
GI50 (SNB-19): 15.3 µM | GI50 (RXF 393): 0.52 µM | GI50 (MOLT-4): 2.48 µM | GI50 (OVCAR-3): 1.33 µM | GI50 (LOX IMVI): 1.57 µM | GI50 (DU-145): 1.66 µM | GI50 (T47D): 1.7 µM | GI50 (NCI-H322M): 4.69 µM | GI50 (HCT-116 [22]): 0.77 µM

C=C1C(=O)O[C@@H]2C3O[C@]3(C)CC/C=C(\C)CC[C@@H]12 (some centres not stated)
inhibition (HEK-293T [26]): Active | GI50 (SNB-19): 63.1 µM | GI50 (RXF 393): 12.6 µM | GI50 (MOLT-4): 15.8 µM | GI50 (OVCAR-3): 19.9 µM | GI50 (NCI-H322M): 19.9 µM | GI50 (HCT-116 [22]): 10 µM

CC(=O)O[C@H]1C[C@H]2OC[C@@]2(OC(C)=O)[C@H]2[C@H](OC(C)=O)[C@]3(C(C)(C)O)C[C@H](OC(=O)[C@H](O)[C@@H](NC(=O)OC(C)(C)C)c4ccccc4)C(C)=C3[C@@H](OC(=O)c3ccccc3)[C@H](OC(C)=O)[C@]12C
inhibition (HEK-293T [26]): inactive | GI50 (SNB-19): 33.1 µM | GI50 (RXF 393): 12.6 µM | GI50 (MOLT-4): 42.7 µM | GI50 (OVCAR-3): 15.5 µM | Activity (Tubulin (Homo sapiens) [27]): Active | GI50 (LOX IMVI): 21.4 µM | GI50 (DU-145): 21.4 µM | GI50 (T47D): 38.9 µM | GI50 (NCI-H322M): 50.1 µM | GI50 (HCT-116 [22]): 16.2 µM
